Measurements taken from ChEMBL document CHEMBL4017509, “A Dual Modulator of Farnesoid X Receptor and Soluble Epoxide Hydrolase To Counter Nonalcoholic Steatohepatitis” (J Med Chem, 2017).
Calls of active or inactive are those of the source. The calls are words filed in the database; no cut-off is given here.

Columns and labels:
[1] = target: T1, Bifunctional epoxide hydrolase 2 (Homo sapiens, UniProt P34913); assay: Inhibition of recombinant human sEH using PHOME as substrate preincubated for 30 mins followed by substrate addition measured for 30 mins by fluorescence photometric method
T1 sequence (P34913 whole entry): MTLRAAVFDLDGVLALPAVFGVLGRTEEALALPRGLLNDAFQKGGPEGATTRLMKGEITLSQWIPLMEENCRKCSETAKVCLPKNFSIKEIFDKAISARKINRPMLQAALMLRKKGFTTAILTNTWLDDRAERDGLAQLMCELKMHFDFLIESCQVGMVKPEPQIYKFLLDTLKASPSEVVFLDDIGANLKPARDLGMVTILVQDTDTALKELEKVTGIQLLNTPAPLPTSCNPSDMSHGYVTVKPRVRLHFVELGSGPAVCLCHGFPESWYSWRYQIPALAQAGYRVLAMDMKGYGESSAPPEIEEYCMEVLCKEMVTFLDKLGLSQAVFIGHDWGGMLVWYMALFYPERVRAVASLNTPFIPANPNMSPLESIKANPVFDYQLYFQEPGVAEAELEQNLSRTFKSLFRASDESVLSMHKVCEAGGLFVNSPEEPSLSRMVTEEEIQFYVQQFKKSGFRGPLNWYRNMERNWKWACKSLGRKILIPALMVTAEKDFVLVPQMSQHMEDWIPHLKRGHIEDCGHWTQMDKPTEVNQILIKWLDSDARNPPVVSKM
In short: (§1)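 Recombinant human sEH in Bis-Tris buffer pH 7, 0.1 mg/mL BSA, 0.01% Triton X-100 (final), preincubated 30 min at room temperature with compound (1% DMSO final). PHOME added at 50 μM final; 6-methoxynaphthaldehyde fluorescence read each minute for 30 min.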

[2] = target: T2, Bile acid receptor (Homo sapiens) (UniProt Q96RI1); assay: Transactivation of human FXR expressed in human HeLa cells co-expressing BSEP at 50 uM after 24 hrs by dual-glo luciferase reporter gene assay relative to GW4064; assay type: cell-based
T2 sequence (whole entry): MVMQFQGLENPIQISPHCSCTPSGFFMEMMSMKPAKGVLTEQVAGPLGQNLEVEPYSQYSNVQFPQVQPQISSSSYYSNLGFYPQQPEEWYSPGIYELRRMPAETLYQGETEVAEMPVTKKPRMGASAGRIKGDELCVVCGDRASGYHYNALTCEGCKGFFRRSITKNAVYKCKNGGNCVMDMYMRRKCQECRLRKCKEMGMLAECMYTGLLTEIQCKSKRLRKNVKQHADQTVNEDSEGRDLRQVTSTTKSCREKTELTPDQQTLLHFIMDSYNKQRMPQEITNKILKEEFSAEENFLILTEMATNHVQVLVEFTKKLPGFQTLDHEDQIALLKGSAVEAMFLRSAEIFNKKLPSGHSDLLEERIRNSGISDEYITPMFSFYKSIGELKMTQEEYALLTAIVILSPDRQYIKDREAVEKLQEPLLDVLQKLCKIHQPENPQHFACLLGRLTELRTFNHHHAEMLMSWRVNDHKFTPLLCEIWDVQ
In short: (§2)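 HeLa cells in DMEM/10% FCS at 37 °C, 5% CO2; switched to 0.5% charcoal-stripped FCS before calcium phosphate co-transfection with pcDNA3-hFXR, pSG5-hRXR, BSEP promoter–firefly luciferase reporter and pRL-SV40 renilla. Compound in 0.1% DMSO, phenol red-free medium, 24 h.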

[3] = target: T3, Bile acid receptor (Homo sapiens, UniProt Q96RI1); assay: Transactivation of human FXR expressed in human HeLa cells co-expressing BSEP after 24 hrs by dual-glo luciferase reporter gene assay; assay type: cell-based; in short: as §2
T3 sequence (Q96RI1 whole entry): T2 sequence (whole entry)

[4] = target: T4, Bifunctional epoxide hydrolase 2 (Homo sapiens) (UniProt P34913); assay: Inhibition of recombinant human sEH at 50 uM using PHOME as substrate preincubated for 30 mins followed by substrate addition measured for 30 mins by fluorescence photometric method; in short: as §1
T4 sequence (whole entry): T1 sequence (P34913 whole entry)

Row | Compound | IC50 ([1]; read-out: IC50) [nM] | Emax [2] | IC50 [1] | EC50 [3] [nM] | inhibition [4] [%]
1 | Cc1cc(C(=O)O)ccc1CNC(=O)c1ccc(C(C)(C)C)cc1 | 680 | inactive |  |  | 
2 | CC(C)Oc1ccc(CNC(=O)c2ccc(C(C)(C)C)cc2)cc1 |  | 26% | Nd(Insoluble) | 170 | 
3 | CSc1ccc(CNC(=O)c2ccc(C(C)(C)C)cc2)cc1 | 120 | 33% |  | 100 | 
4 | Cc1ccccc1C(=O)NCc1ccc(C(=O)O)cc1 |  | inactive |  |  | 14
5 | CCOc1ccc(CNC(=O)c2ccc(C(C)(C)C)cc2)cc1 | 570 | 31% |  | 160 | 
6 | CC(C)(C)c1ccc(C(=O)NCc2ccc(C=O)cc2)cc1 | 510 | 22% |  | 5300 | 
7 | COc1ccc(CNC(=O)c2ccc(C(C)(C)C)cc2)cc1 | 430 | 19% |  | 150 | 
8 | Cc1cccc(C(=O)NCc2ccc(C(=O)O)cc2)c1 |  | inactive |  |  | 37
9 | CC(=O)NS(=O)(=O)c1ccc(CNC(=O)c2ccc(C(C)(C)C)cc2)cc1 | 12700 | inactive |  |  | 
10 | CC(C)(C)c1ccc(C(=O)NCc2ccc(C(N)=O)cc2)cc1 | 1200 | 27% |  | 3800 | 
11 | CC(C)(C)c1ccc(C(=O)NCc2ccc(S(N)(=O)=O)cc2F)cc1 | 137 | 34% |  | 970 | 
12 | CN(C)C(=O)c1ccc(CNC(=O)c2ccc(C(C)(C)C)cc2)cc1 | 4600 | 17% |  | 170 | 
13 | CC(C)(C)c1ccc(C(=O)NCc2ccc(C(=O)O)c(Cl)c2)cc1 |  | 21% |  | 8.8 | 50
14 | CC(C)(C)c1ccc(C(=O)NCc2ccc(NS(C)(=O)=O)cc2)cc1 | 650 | 22% |  | 44 | 
15 | CC(C)(C)c1ccc(C(=O)NCc2ccc(CCC(=O)O)cc2)cc1 | 1630 | 16% |  | 350 | 
16 | COc1cc(C(=O)NCc2ccc(C(=O)O)cc2)ccc1C(C)(C)C | 5040 | 23% |  | 1200 | 
17 | O=C(O)c1ccc(CNC(=O)C2CCNCC2)cc1 |  | inactive |  |  | < 3
18 | CC(C)(C)c1ccc(NC(=O)Nc2ccc(C(=O)O)cc2)cc1 | 18500 | 14% |  | 3800 | 
19 | O=C(O)c1ccc(CNC(=O)c2ccccc2-c2ccccc2)cc1 |  | 22% |  |  | 19
20 | CC(=O)Nc1ccc(CNC(=O)c2ccc(C(C)(C)C)cc2)cc1 | 1120 | 31% |  | 2900 | 
21 | CC(C)(C)c1ccc(C(=O)NCc2ccc(C(=O)O)c(F)c2)cc1 | 20300 | 28% |  | 140 | 
22 | CC(C)(C)c1ccc(C(=O)NCc2ccc(CC(=O)O)cc2)cc1 | 20000 | 19% |  | 6400 | 
23 | O=C(O)c1ccc(CNC(=O)c2ccc(-c3ccccc3)cc2)cc1 |  | 24% |  |  | 
24 | CC(C)(C)c1ccc(C(=O)NCc2ccc(C#N)cc2)cc1 | 910 | inactive |  |  | 

Row | Compound | IC50 ([1]; read-out: IC50) [nM] | Emax [2] | IC50 [1] | EC50 [3] [nM] | inhibition [4] [%]
25 | CC(C)(C)c1ccc(C(=O)NCc2ccc(C(=O)O)cc2Cl)cc1 | 170 | 25% |  | 7500 | 
26 | Cc1ccc(C(=O)NCc2ccc(C(=O)O)cc2)c(C)c1 |  | inactive |  |  | 7
27 | CC(C)(C)c1ccc(C(=O)NCc2ccc(N)cc2)cc1 | 3500 | inactive |  |  | 
28 | O=C(O)c1ccc(CNC(=O)c2ccc(Cl)c(Cl)c2)cc1 | 10500 | inactive |  |  | 
29 | CC(=O)c1ccc(CNC(=O)c2ccc(C(C)(C)C)cc2)cc1 | 157 | 29% |  | 100 | 
30 | CC(C)(C)c1ccc(C(=O)NCc2ccc(CO)cc2)cc1 | 2050 | inactive |  |  | 
31 | O=C(O)c1ccc(CNC(=O)c2cccc(-c3ccccc3)c2)cc1 | 10000 | 14% |  | 670 | 
32 | CC(C)(C)c1ccc(C(=O)NCc2ccc(C(=O)O)cc2F)cc1 | 1430 | 26% |  | 7.8 | 
33 | C[S+]([O-])c1ccc(CNC(=O)c2ccc(C(C)(C)C)cc2)cc1 (stereo not drawn) | 220 | 24% |  | 1300 | 
34 | CN(C)c1ccc(C(=O)NCc2ccc(C(=O)O)cc2)cc1 |  | inactive |  |  | 19
35 | CC(C)(C)c1ccc(C(=O)NCc2ccc(C(=O)O)cc2)cc1 | 4200 | 13% |  | 370 | 
36 | CC(C)(C)c1ccc(C(=O)NCc2ccc(SC(F)(F)F)cc2)cc1 | 390 | 19% |  | 0.4 | 
37 | CC(C)(C)c1ccc(C(=O)NCc2ccc(S(N)(=O)=O)cc2)cc1 | 280 | 16% |  | 1400 | 
38 | Cc1ccc(C(=O)NCc2ccc(C(=O)O)cc2)cc1 |  | 15% |  |  | 24
39 | CC(C)(C)c1ccc(C(=O)NCc2ccc(-c3nnn[nH]3)cc2)cc1 | 18200 | 23% |  | 120 | 
40 | O=C(O)c1ccc(CNC(=O)C2CCCCC2)cc1 |  | inactive |  |  | 37
41 | CNC(=O)c1ccc(CNC(=O)c2ccc(C(C)(C)C)cc2)cc1 | 1900 | 29% |  | 340 | 
42 | O=C(O)c1ccc(CNC(=O)c2ccc(C(F)(F)F)c(C(F)(F)F)c2)cc1 |  | inactive |  |  | 55
43 | O=C(O)c1ccc(CNC(=O)c2ccccc2)cc1 |  | 12% |  |  | 16
44 | CC(C)(C)c1ccc(C(=O)NCc2ccc(S(C)(=O)=O)cc2)cc1 | 1200 | 34% |  | 3800 | 
45 | CC(C)(C)c1ccc(C(=O)NCc2ccc(OCC(=O)O)cc2)cc1 | 19000 | 21% |  | 730 | 
46 | CC(C)(C)c1ccc(C(=O)NCc2ccc(OC(F)(F)F)cc2)cc1 | 220 | 26% |  | 160 | 
47 | CC(C)(C)c1ccc(C(=O)NCc2ccc(NC(=O)C(F)(F)F)cc2)cc1 | 660 | 20% |  | 260 | 
